{"source": "paper PMC11914484", "about": "(Scientific Reports, 2025)", "key": {"[1]": {"assay": "Plasma stability, rat plasma", "format": "in vitro ADME", "how_it_was_run": "(§1)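 K2-EDTA plasma from male animals of each species was incubated with the test compound (1 µM) at 37 °C for 0–4 h, with propantheline bromide (1 µM) as control. Intact compound remaining was measured by LC-MS to give the half-life.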"}, "[2]": {"assay": "Plasma stability, rabbit plasma", "format": "in vitro ADME", "how_it_was_run": "as §1"}, "[3]": {"assay": "Plasma stability, mini-pig plasma", "format": "in vitro ADME", "how_it_was_run": "as §1"}, "[4]": {"assay": "Plasma stability, dog plasma", "format": "in vitro ADME", "how_it_was_run": "as §1"}, "plasma proteins [5]": {"tested_on": "plasma proteins", "assay": "Plasma protein binding by rapid equilibration dialysis", "format": "in vitro ADME, rat", "how_it_was_run": "(§2)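 Rapid equilibrium dialysis used K2-EDTA plasma from male animals of each species. The test compound (5 µM) was incubated for 2 h at 37 °C, with propranolol (1 µM) as control. Samples were analysed by LC-MS/MS, with response taken as the analyte-to-internal-standard peak area ratio. Unbound fraction = receiver-side response / donor-side response.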"}, "plasma proteins [6]": {"tested_on": "plasma proteins", "assay": "Plasma protein binding by rapid equilibration dialysis", "format": "in vitro ADME, rabbit", "how_it_was_run": "as §2"}, "plasma proteins [7]": {"tested_on": "plasma proteins", "assay": "Plasma protein binding by rapid equilibration dialysis", "format": "in vitro ADME, mini-pig", "how_it_was_run": "as §2"}, "plasma proteins [8]": {"tested_on": "plasma proteins", "assay": "Plasma protein binding by rapid equilibration dialysis", "format": "in vitro ADME, dog", "how_it_was_run": "as §2"}, "Safety of AmyP53 in mice": {"assay": "Safety of AmyP53 in mice", "format": "in vivo, mouse", "how_it_was_run": "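C57BL/6 mice. Preliminary safety run in 5 young (4-month-old) mice: intranasal test compound, then 10 min later stereotaxic SNpc injection of test compound, then daily intranasal dosing for 7 days. Full study used 7 per group: saline, human α-synuclein protofibrils (50 µM in 0.9% NaCl, pre-incubated 37 °C for 3 days), or protofibrils plus test compound (100 µM). Injections were bilateral into the SNpc, 2.5 µL, under isoflurane. The co-treated group then received daily intranasal dosing for 35 days.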"}, "[9]": {"tested_on": "male and female Wistar rats", "assay": "Dose range finding, intranasal route", "format": "in vivo, rat", "settings": "GLP, 0.2, 1 and 5 mg/kg BW every two days during five days"}, "[10]": {"tested_on": "male and female Sprague Dawley rats", "assay": "28-Day repeated dose toxicity, intranasal", "format": "in vivo, rat"}, "[11]": {"tested_on": "male and female New Zealand White rabbits", "assay": "14-Day repeated tolerability/toxicity study, intranasal", "format": "in vivo, rabbit", "settings": "male and female rabbits, 0.1, 1 and 5 mg/kg BW/day, 14 days", "how_it_was_run": "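GLP study run by a contract lab. Male and female New Zealand White rabbits were dosed intranasally with the test compound daily for 14 days at 0.1, 1.0 and 5.0 mg/kg body weight/day, followed by a 14-day recovery period, with toxicokinetics. Read-outs: local reaction, mortality, clinical signs, body weight, food consumption, clinical pathology, ophthalmoscopy, organ weight, haematology, coagulation, clinical chemistry and histopathology of a full tissue list.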"}, "female Wistar rats": {"tested_on": "female Wistar rats", "settings": "initial studies; cited from earlier work"}, "[12]": {"settings": "cited from earlier work"}, "dog plasma proteins": {"molecular_target": "dog plasma proteins", "assay": "rapid equilibration dialysis"}, "mini-pig plasma proteins": {"molecular_target": "mini-pig plasma proteins", "assay": "rapid equilibration dialysis"}, "rabbit plasma proteins": {"molecular_target": "rabbit plasma proteins", "assay": "rapid equilibration dialysis"}, "rat plasma proteins": {"molecular_target": "rat plasma proteins", "assay": "rapid equilibration dialysis"}, "[13]": {"settings": "K2-EDTA plasma from male animals, 400 µL, 1 µM, 37 °C, 0–4 h, cold acetonitrile quench, LC-MS/MS"}, "[14]": {"settings": "RED, K2-EDTA plasma from male animals, 2 h at 37 °C, AmyP53 5 µM, Propanolol 1 µM, LC-MS/MS"}, "[15]": {"settings": "5 mice, intranasal, then SNpc injection of AmyP53, then 7 days daily intranasal"}, "[16]": {"settings": "35-day treatment, SNpc co-injection then daily intranasal, n = 7 per group"}, "[17]": {"settings": "rats, intranasal administration"}}, "note": "Ends that are not written are not given here.", "data": [{"molecule": "CC(C)[N+](C)(CCOC(=O)C1c2ccccc2Oc2ccccc21)C(C)C", "note": "[Propantheline, Propantheline bromide, reference compound]", "values": [{"measurement": "t1/2 in rat plasma", "setting": "[1]; [13]", "value": 3.78, "unit": "h"}, {"measurement": "t1/2 in rabbit plasma", "setting": "[2]; [13]", "value": 0.283, "unit": "h"}, {"measurement": "t1/2 in mini-pig plasma", "setting": "[3]; [13]", "value": 2.98, "unit": "h"}, {"measurement": "t1/2 in dog plasma", "setting": "[4]; [13]", "value": 1.73, "unit": "h"}]}, {"molecule": "CC(C)NCC(O)COc1cccc2ccccc12", "note": "(stereo not shown) [Propranolol, reference compound]", "values": [{"measurement": "bound to plasma protein %, rat plasma", "setting": "plasma proteins [5]; [14]", "value": "89.8 ±0.1", "unit": "%"}, {"measurement": "bound to plasma protein %, rabbit plasma", "setting": "plasma proteins [6]; [14]", "value": "74.8 ±1.1", "unit": "%"}, {"measurement": "bound to plasma protein %, mini-pig plasma", "setting": "plasma proteins [7]; [14]", "value": "85.2 ±0.9", "unit": "%"}, {"measurement": "bound to plasma protein %, dog plasma", "setting": "plasma proteins [8]; [14]", "value": "86.5 ±1.0", "unit": "%"}]}, {"molecule": "KEGVLYVGHHTK [AmyP53]", "values": [{"measurement": "body mass, preliminary safety assessment", "setting": "Safety of AmyP53 in mice; [15]", "value": "stable"}, {"measurement": "overall result of preliminary safety assessment", "setting": "Safety of AmyP53 in mice; [15]", "value": "safe"}, {"measurement": "effect on body weight of treated mice", "setting": "Safety of AmyP53 in mice; [16]", "value": "did not display any significant effect"}, {"measurement": "impact on overall behavior", "setting": "Safety of AmyP53 in mice; [16]", "value": "did not induce any negative impact"}, {"measurement": "maximal intranasal dose without any signs of toxicity or dysfunction", "setting": "[9]", "value": "The maximal intranasal dose of AmyP53 without any signs of toxicity or dysfunction, is greater or equal to 5 mg/kg BW in both male and female Wistar rats."}, {"measurement": "intranasal no-observed adverse effect level (NOAEL)", "setting": "[10]; male and female Sprague Dawley rats, GLP, every day for 28 days followed by 14 days of recovery", "value": 5, "unit": "mg/kg BW/day"}, {"measurement": "tolerability of repeated intranasal administration, 28 days", "setting": "[10]; male and female rats, 0.1, 1.0 and 5.0 mg/kg body weight/day, 28 days and 14 days of recovery", "value": "well tolerated"}, {"measurement": "toxicity / tolerability of repeated intranasal administration in rabbits", "setting": "[11]", "value": "no systemic or local toxicity"}, {"measurement": "half-life at 1 µM", "setting": "[1]; male, rat, K2-EDTA plasma", "value": 13.1, "unit": "h"}, {"measurement": "half-life at 1 µM", "setting": "[2]; male, rabbit, K2-EDTA plasma", "value": 10, "unit": "h"}, {"measurement": "half-life at 1 µM", "setting": "[3]; male, pig, K2-EDTA plasma", "value": 6.07, "unit": "h"}, {"measurement": "half-life at 1 µM", "setting": "[4]; male, dog, K2-EDTA plasma", "value": 1.38, "unit": "h"}, {"measurement": "fraction unbound at 2 h, 5 µM", "setting": "plasma proteins [5]; male, rat, K2-EDTA plasma", "value": 0.066}, {"measurement": "fraction unbound at 2 h, 5 µM", "setting": "plasma proteins [6]; male, rabbit, K2-EDTA plasma", "value": 0.183}, {"measurement": "fraction unbound at 2 h, 5 µM", "setting": "plasma proteins [7]; male, pig, K2-EDTA plasma", "value": 0.186}, {"measurement": "fraction unbound at 2 h, 5 µM", "setting": "plasma proteins [8]; male, dog, K2-EDTA plasma", "value": 0.154}, {"measurement": "maximal tolerated dose, one-week intranasal administration", "setting": "female Wistar rats", "value": "> 5", "unit": "mg/kg body weight"}, {"measurement": "maximal tolerated dose, one-week intravenous administration", "setting": "female Wistar rats", "value": "> 80", "unit": "mg/kg"}, {"measurement": "half-life of AmyP53 in the brain", "setting": "[12]; approximate statement in discussion", "value": "about 1 h"}, {"measurement": "Cmax in brain tissue", "setting": "[12]; [17]", "value": 1766, "unit": "ng/mL"}, {"measurement": "T1/2 in brain tissue", "setting": "[12]; [17]", "value": 1.02, "unit": "h"}, {"measurement": "Tmax in brain tissue", "setting": "[12]; [17]", "value": 5, "unit": "min"}]}, {"molecule": "KEGVLYVGHHTK", "note": "[AmyP53]", "values": [{"measurement": "bound to plasma protein %", "setting": "dog plasma proteins", "value": 84.6, "unit": "%"}, {"measurement": "bound to plasma protein %", "setting": "mini-pig plasma proteins", "value": 81.4, "unit": "%"}, {"measurement": "bound to plasma protein %", "setting": "rabbit plasma proteins", "value": 81.7, "unit": "%"}, {"measurement": "bound to plasma protein %", "setting": "rat plasma proteins", "value": 93.4, "unit": "%"}]}]}
